According to ChEMBL document CHEMBL5338774, “Quinazoline-2-Carboxamides as Selective PET Radiotracers for Matrix Metalloproteinase-13 Imaging in Atherosclerosis” (J Med Chem, 2023):
pIC50: −log10 of the molar value.

Experiments:
[1] = target: Stromelysin-2 (Homo sapiens, UniProt P09238); test: Inhibition of human recombinant MMP-10 using […]-Pro-Lys-Pro-Val-Glu-Nval-Trp-Arg-Lys(Dnp)-NH2 as substrate preincubated for 30 mins followed by substrate addition by fluorescence based analysis
[2] = target: Collagenase 3 (Homo sapiens, UniProt P45452); test: Inhibition of human recombinant MMP-13 using Mca-Lys-Pro-Leu-GlyLeu-Dpa-Ala-Arg-NH2 as substrate preincubated for 30 mins followed by substrate addition by fluorescence based analysis
[3] = target: Neutrophil collagenase (Homo sapiens, UniProt P22894); test: Inhibition of human recombinant MMP-8 incubated for 30 mins by fluorescence based analysis
Sequence of Neutrophil collagenase (P22894 whole entry): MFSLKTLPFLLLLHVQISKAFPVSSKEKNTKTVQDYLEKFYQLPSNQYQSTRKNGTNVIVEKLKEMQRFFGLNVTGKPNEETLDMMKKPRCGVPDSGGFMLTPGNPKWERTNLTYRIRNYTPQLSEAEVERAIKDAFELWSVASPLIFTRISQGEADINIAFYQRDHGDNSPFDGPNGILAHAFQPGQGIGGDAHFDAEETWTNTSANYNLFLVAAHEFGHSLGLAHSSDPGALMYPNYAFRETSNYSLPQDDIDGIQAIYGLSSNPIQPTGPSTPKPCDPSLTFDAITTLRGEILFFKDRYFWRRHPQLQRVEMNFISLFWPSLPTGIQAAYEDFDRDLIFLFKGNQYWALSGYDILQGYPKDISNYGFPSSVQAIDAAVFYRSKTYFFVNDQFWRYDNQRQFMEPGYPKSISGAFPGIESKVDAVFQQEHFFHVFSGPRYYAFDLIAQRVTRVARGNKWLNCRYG

[4] = target: T1, Interstitial collagenase (Homo sapiens, UniProt P03956); test: Inhibition of human recombinant MMP-1 incubated for 30 mins by fluorescence based analysis
T1 sequence (P03956 whole entry): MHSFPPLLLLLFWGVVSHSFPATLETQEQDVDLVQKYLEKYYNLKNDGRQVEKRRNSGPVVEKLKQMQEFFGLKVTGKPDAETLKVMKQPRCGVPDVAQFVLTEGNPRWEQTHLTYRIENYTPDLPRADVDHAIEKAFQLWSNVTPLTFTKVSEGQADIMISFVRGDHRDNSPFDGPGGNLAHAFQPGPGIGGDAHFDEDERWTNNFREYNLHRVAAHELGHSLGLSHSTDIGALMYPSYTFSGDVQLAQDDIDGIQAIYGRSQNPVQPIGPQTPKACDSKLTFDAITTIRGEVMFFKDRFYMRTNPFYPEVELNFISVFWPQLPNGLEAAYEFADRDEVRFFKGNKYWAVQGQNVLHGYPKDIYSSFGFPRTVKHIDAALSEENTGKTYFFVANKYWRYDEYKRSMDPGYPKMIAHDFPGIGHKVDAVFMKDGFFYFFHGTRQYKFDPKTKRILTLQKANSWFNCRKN

[5] = target: Matrix metalloproteinase-9 (Homo sapiens, UniProt P14780); test: Inhibition of human recombinant MMP-9 incubated for 30 mins by fluorescence based analysis
Sequence of Matrix metalloproteinase-9 (P14780 whole entry): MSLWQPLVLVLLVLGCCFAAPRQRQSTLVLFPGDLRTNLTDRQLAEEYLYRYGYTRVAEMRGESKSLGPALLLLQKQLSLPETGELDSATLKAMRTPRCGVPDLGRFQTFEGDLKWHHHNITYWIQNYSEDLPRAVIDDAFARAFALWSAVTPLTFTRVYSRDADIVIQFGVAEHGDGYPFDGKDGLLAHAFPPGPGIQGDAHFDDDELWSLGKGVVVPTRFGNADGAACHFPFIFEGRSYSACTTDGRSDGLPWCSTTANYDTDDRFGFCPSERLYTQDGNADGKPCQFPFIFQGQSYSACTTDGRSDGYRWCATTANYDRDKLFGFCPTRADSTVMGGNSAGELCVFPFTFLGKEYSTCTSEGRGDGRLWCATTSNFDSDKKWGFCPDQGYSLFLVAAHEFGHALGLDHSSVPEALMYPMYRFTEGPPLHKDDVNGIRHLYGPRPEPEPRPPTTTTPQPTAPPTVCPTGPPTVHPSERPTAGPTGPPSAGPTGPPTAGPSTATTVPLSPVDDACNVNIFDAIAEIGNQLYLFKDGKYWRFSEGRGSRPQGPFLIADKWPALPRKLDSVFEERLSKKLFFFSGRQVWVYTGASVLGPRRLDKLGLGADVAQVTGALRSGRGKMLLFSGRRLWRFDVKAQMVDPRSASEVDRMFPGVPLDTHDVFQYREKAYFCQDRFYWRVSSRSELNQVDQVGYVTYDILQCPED

[6] = target: 72 kDa type IV collagenase (Homo sapiens, UniProt P08253); test: Inhibition of human recombinant MMP-2 incubated for 30 mins by fluorescence based analysis
Sequence of 72 kDa type IV collagenase (P08253 whole entry): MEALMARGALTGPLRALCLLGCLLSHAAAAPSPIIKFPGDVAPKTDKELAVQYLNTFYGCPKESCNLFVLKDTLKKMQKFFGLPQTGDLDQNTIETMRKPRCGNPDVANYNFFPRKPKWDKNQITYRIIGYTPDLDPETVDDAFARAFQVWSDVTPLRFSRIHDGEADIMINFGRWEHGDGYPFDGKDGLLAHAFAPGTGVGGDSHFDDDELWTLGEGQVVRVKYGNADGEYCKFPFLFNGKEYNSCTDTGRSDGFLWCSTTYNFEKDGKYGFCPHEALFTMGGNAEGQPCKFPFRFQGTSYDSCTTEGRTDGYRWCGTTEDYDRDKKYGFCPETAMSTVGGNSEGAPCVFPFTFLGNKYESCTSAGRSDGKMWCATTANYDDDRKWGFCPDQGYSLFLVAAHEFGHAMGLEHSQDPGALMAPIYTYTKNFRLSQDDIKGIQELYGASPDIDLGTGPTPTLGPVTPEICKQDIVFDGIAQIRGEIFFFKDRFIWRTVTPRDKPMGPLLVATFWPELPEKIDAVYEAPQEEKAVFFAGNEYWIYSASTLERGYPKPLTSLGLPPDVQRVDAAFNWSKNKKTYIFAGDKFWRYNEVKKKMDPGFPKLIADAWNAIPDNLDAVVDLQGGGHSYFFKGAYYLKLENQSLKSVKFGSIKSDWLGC

[7] = Drug distribution in western atherogenic diet fed ApoE-/- mouse bone at […], iv administered as bolus injection measured for 30 mins by gamma counter analysis; assay type: ADME, organism-based, Bone element; conditions: in vivo, 0.5 h
In short: (§1)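 Diet-fed male ApoE-/- mice (39 ± 5 g, n = 4-6) under 2% isoflurane received radiotracer (~7.5 MBq, 100-200 µL) IV by tail-vein bolus over 30 s. After 30 min, blood was taken by cardiac puncture, then PBS/formalin perfusion and organ dissection. Uptake is decay-corrected %ID normalized to tissue mass (%ID/g).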

[8] = Drug distribution in western atherogenic diet fed ApoE-/- mouse fat tissue at […], iv administered as bolus injection measured for 30 mins by gamma counter analysis; assay type: ADME, organism-based, Adipose tissue; conditions: in vivo, 0.5 h; in short: as §1
[9] = Drug distribution in western atherogenic diet fed ApoE-/- mouse myocardium assessed as myocardial retention at […], iv administered as bolus injection measured for 60 mins by PET analysis; assay type: ADME, organism-based; conditions: in vivo, 1 h
In short: (§2)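 A 10 min transmission scan preceded tail-vein IV bolus of radiotracer (~7.5 MBq, over 30 s) in diet-fed ApoE-/- mice. Dynamic whole-body PET ran for 60 min (4×15 s, 4×1 min, 11×5 min frames), corrected for attenuation and scatter, 3D-OSEM/MAP reconstruction. Volumetric organ ROIs gave %ID·cc⁻¹ time-activity curves; n = 2 per group.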

[10] = Stability in western atherogenic diet fed ApoE-/- mouse plasma assessed as intact compound level at ~75 MBq, iv administered as bolus injection and measured after 30 mins by gamma counter analysis; assay type: ADME, organism-based; conditions: read-out: Stability
In short: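 Blood was drawn by cardiac puncture into K₂EDTA tubes 30 min after IV radiotracer in diet-fed ApoE-/- mice. Optional IV pretreatment 15 min before: unlabelled analogue 2.5 mg/kg or WAY170523 7.5 mg/kg. Pooled protein-free plasma was spiked with standard and run on radio-HPLC (C18, ammonium formate/ACN). Fractions were collected each minute and gamma-counted to give the parent fraction.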

[11] = Drug distribution in western atherogenic diet fed ApoE-/- mouse lung at […], iv administered as bolus injection measured for 30 mins by gamma counter analysis; assay type: ADME, organism-based; conditions: in vivo, 0.5 h; in short: as §1
[12] = Drug distribution in western atherogenic diet fed ApoE-/- mouse myocardium assessed as compound remaining at […], iv administered as bolus injection measured for 30 mins by gamma counter analysis; assay type: ADME, organism-based; conditions: in vivo, 0.5 h; in short: as §1
[13] = Drug distribution in western atherogenic diet fed ApoE-/- mouse urinary bladder at […], iv administered as bolus injection measured for 60 mins by PET analysis; assay type: ADME, organism-based; conditions: in vivo, 1 h; in short: as §2
[14] = Drug distribution in western atherogenic diet fed ApoE-/- mouse liver at […], iv administered as bolus injection measured for 30 mins by gamma counter analysis; assay type: ADME, organism-based; conditions: in vivo, 0.5 h; in short: as §1
[15] = Drug distribution in western atherogenic diet fed ApoE-/- mouse stomach at […], iv administered as bolus injection measured for 30 mins by gamma counter analysis; assay type: ADME, organism-based; conditions: in vivo, 0.5 h; in short: as §1
[16] = Drug distribution in western atherogenic diet fed ApoE-/- mouse spleen at […], iv administered as bolus injection measured for 30 mins by gamma counter analysis; assay type: ADME, organism-based; conditions: in vivo, 0.5 h; in short: as §1
[17] = Drug distribution in western atherogenic diet fed ApoE-/- mouse intestine at […], iv administered as bolus injection measured for 30 mins by gamma counter analysis; assay type: ADME, organism-based; conditions: in vivo, 0.5 h; in short: as §1
[18] = Drug distribution in western atherogenic diet fed ApoE-/- mouse pancreas at […], iv administered as bolus injection measured for 30 mins by gamma counter analysis; assay type: ADME, organism-based; conditions: in vivo, 0.5 h; in short: as §1
[19] = Drug distribution in western atherogenic diet fed ApoE-/- mouse aortic plaques at […], iv administered as bolus injection measured for 30 mins by Oil Red O staining based autoradiography; assay type: ADME, organism-based, Aorta; conditions: in vivo, 0.5 h
In short: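 Male ApoE-/- mice were fed a western atherogenic diet from 8 weeks of age for 13-16 weeks. Radiotracer (~7.5 MBq) was given IV by tail-vein bolus over 30 s. Blocking: unlabelled tracer analogue (2.5 mg/kg; DMA/propylene glycol/PEG400/water) or WAY170523 (7.5 mg/kg; DMSO/PEG400/water), both IV 15 min before. At 30 min, perfused aortae were exposed to a phosphor screen for 10 half-lives (%ID·mm⁻²), with ORO staining.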

[20] = Drug distribution in western atherogenic diet fed ApoE-/- mouse kidney at […], iv administered as bolus injection measured for 60 mins by PET analysis; assay type: ADME, organism-based; conditions: in vivo, 1 h; in short: as §2
[21] = Octanol/PBS distribution coefficient, logD of compound at pH 7.4 incubated for 10 mins under shaking condition by gamma counter analysis; assay type: physicochemical
In short: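 Radiotracer partitioning between 1-octanol and 1× PBS at pH 7.4. Mean ± standard error of two independent experiments, each in quadruplicate.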

[22] = Tmax in western atherogenic diet fed ApoE-/- mouse blood at […], iv administered as bolus injection measured for 60 mins by PET analysis; assay type: ADME, organism-based; conditions: in vivo, 1 h; in short: as §2
[23] = Drug distribution in western atherogenic diet fed ApoE-/- mouse intestine at […], iv administered as bolus injection measured for 60 mins by PET analysis; assay type: ADME, organism-based; conditions: in vivo, 1 h; in short: as §2
[24] = Drug distribution in western atherogenic diet fed ApoE-/- mouse brain at […], iv administered as bolus injection measured for 30 mins by gamma counter analysis; assay type: ADME, organism-based; conditions: in vivo, 0.5 h; in short: as §1
[25] = Drug distribution in western atherogenic diet fed ApoE-/- mouse kidney at […], iv administered as bolus injection measured for 30 mins by gamma counter analysis; assay type: ADME, organism-based; conditions: in vivo, 0.5 h; in short: as §1
[26] = Drug distribution in western atherogenic diet fed ApoE-/- mouse liver at […], iv administered as bolus injection measured for 60 mins by PET analysis; assay type: ADME, organism-based; conditions: in vivo, 1 h; in short: as §2
[27] = Drug distribution in western atherogenic diet fed ApoE-/- mouse blood assessed as compound remaining at […], iv administered as bolus injection measured for 30 mins by gamma counter analysis; assay type: ADME, organism-based; conditions: in vivo, 0.5 h; in short: as §1
[28] = Drug distribution in western atherogenic diet fed ApoE-/- mouse muscle tissue at […], iv administered as bolus injection measured for 30 mins by gamma counter analysis; assay type: ADME, organism-based; conditions: in vivo, 0.5 h; in short: as §1
[29] = Stability of compound in 10% EtOH/saline assessed as compound degradation measured upto 75 mins by analytical radio-HPLC analysis; assay type: physicochemical; conditions: buffer, 1.25 h
In short: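 Radiotracer formulated in 10% EtOH/0.9% saline was held at room temperature up to 75 min. Samples were analysed by analytical radio-HPLC (C18, 0.1 M ammonium formate/ACN gradient, 1 mL·min⁻¹).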

Sequence of Stromelysin-2 (P09238 whole entry): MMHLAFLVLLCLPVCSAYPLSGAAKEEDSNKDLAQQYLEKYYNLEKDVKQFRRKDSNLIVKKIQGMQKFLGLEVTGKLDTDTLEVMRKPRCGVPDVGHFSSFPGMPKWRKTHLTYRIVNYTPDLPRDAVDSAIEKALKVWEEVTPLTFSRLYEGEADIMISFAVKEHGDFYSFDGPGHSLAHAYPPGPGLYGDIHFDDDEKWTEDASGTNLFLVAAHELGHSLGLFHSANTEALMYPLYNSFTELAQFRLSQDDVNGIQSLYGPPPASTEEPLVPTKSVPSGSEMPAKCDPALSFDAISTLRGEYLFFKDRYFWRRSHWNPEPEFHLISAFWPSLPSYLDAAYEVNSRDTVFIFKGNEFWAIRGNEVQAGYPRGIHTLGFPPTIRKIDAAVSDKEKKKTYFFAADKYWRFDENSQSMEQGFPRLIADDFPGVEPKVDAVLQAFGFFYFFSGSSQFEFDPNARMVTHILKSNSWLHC

COc1cccc(CNC(=O)c2nc3ccc(F)c(OCCc4ccc(C(=O)O)cc4)c3c(=O)[nH]2)c1
pIC50 [1]: 5.49 | pIC50 [2]: 8.89 | pIC50 [3]: 5.62 | pIC50 [4]: < 5.00 | pIC50 [5]: < 5.00 | pIC50 [6]: < 5.00

Cc1cc(CNC(=O)c2nc3ccc(F)c(OCCc4ccc(C(=O)O)cc4)c3c(=O)[nH]2)ccc1F
pIC50 [1]: 5.60 | pIC50 [2]: 8.92 | pIC50 [3]: 5.77 | pIC50 [4]: < 5.00 | pIC50 [5]: < 5.00 | pIC50 [6]: < 5.00

COc1ccc(CNC(=O)c2nc3ccc(F)c(OCCc4ccc(C(=O)O)cc4)c3c(=O)[nH]2)cc1
pIC50 [1]: 5.57 | pIC50 [2]: 8.54 | pIC50 [3]: 5.85 | pIC50 [4]: < 5.00 | pIC50 [5]: < 5.00 | pIC50 [6]: < 5.00

[11CH3]Oc1cccc(CNC(=O)c2nc3ccc(F)c(OCCc4ccc(C(=O)O)cc4)c3c(=O)[nH]2)c1
Drug uptake [7]: ~ 2 % ID/g | Drug uptake [8]: ~ 2 % ID/g | Drug uptake [9]: < 0.5 %ID/cc | remaining at 0.5 h [10]: 86% | Drug uptake [11]: ~ 2 % ID/g | Drug uptake [12]: ~ 1 % ID/g | Drug uptake [13]: Not Active | Drug uptake [14]: 7.29 % ID/g | Drug uptake [15]: ~ 2 % ID/g | Drug uptake [16]: 2.11 % ID/g | Drug uptake [17]: 53.05 % ID/g | Drug uptake [18]: ~ 2 % ID/g | Drug uptake [19]: 52.97 %ID.m^-2 | Drug uptake [20]: 21.01 %ID/cc | logD at 10 min [21]: 1.16 | Tmax [22]: 37.5 s | Drug uptake [23]: Active | Drug uptake [24]: ~ 2 % ID/g | Drug uptake [25]: 30.95 % ID/g | Drug uptake [26]: 25.29 %ID/cc | Drug uptake [27]: 0.49 % ID/g | Drug uptake [28]: ~ 2 % ID/g | Stability [29]: Stable

Cc1cc(CNC(=O)c2nc3ccc(F)c(OCCF)c3c(=O)[nH]2)ccc1F
pIC50 [1]: 5.51 | pIC50 [2]: 7.80 | pIC50 [3]: 5.92 | pIC50 [4]: < 5.00 | pIC50 [5]: < 5.00 | pIC50 [6]: < 5.00

O=C(O)c1ccc(CCOc2c(F)ccc3nc(C(=O)NCc4cccc(O)c4)[nH]c(=O)c23)cc1
pIC50 [1]: 5.55 | pIC50 [2]: 8.89 | pIC50 [3]: 5.68 | pIC50 [4]: < 5.00 | pIC50 [5]: < 5.00 | pIC50 [6]: < 5.00

Cc1cc(CNC(=O)c2nc3ccc(F)c(F)c3c(=O)[nH]2)ccc1F
pIC50 [2]: 6.97

Cc1cc(CNC(=O)c2cc(C(=O)NCc3ccc(OCCF)cc3)ncn2)ccc1F
pIC50 [2]: 7.28

COc1ccc(CNC(=O)c2nc3ccc(F)c(F)c3c(=O)[nH]2)cc1
pIC50 [2]: 6.50
